We go through 25 compounds from ChEMBL document CHEMBL3596186, “Synthesis and biological evaluation of diarylthiazole derivatives as antimitotic and antivascular agents with potent antitumor activity” (Bioorg Med Chem, 2015).

Test [1] is described as follows: Antiproliferative activity against human […] cells after 48 hrs by MTT assay. Type of test: functional, cell-based. An outline of the steps:
(§1)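 HCT116, HepG2, SMMC-7721, SK-OV-3 and A2780s grown in DMEM; A549 and MCF-7 in RPMI-1640; all with 10% FBS and penicillin/streptomycin at 37 °C, 5% CO2. Log-phase cells at 40,000-50,000 cells/mL treated with graded concentrations for 48 h. MTT 3 h, DMSO solubilization, A570. IC50 from percent growth versus untreated control; mean ± SEM of ≥3 independent dose-response experiments.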
(Tetrazolium dyes change colour on reduction, which living cells bring about.)

A short description of test [2]: Inhibition of pig microtubule polymerization after 30 mins by turbidimetric assay. Also on record: species or system Sus scrofa. An outline of the steps:
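Porcine-brain MAP-rich tubulin at 3 mg/mL preincubated 30 min at 4 °C in 0.1 M PIPES pH 6.9, 2 mM MgCl2, 0.5 mM EGTA. Compounds added 2 min before the run, then 1 mM GTP. Turbidity followed kinetically at 340 nm at 37 °C; assembly IC50 derived by Hamel's method.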

For another test, the system named is HepG2. As to the kind of experiment: Antiproliferative activity against human HepG2 cells after 48 hrs by MTT assay. It counts as functional, cell-based. To be noted: HepG2, 48 h. An outline of the steps:
as §1

The test system of the next test is HCT-116. Briefly: Antiproliferative activity against human HCT116 cells after 48 hrs by MTT assay. Type of test: functional, cell-based. To be noted: HCT-116, 48 h. An outline of the steps:
as §1

Test [3] in a line: Antiproliferative activity against human A2780S cells after 48 hrs by MTT assay. The following applies: A2780, 48 h. It counts as functional, cell-based. Summed up:
as §1

The next test concerns SK-OV-3. As to the kind of experiment: Antiproliferative activity against human SKOV3 cells after 48 hrs by MTT assay. The following applies: SK-OV-3, 48 h. Type of test: functional, cell-based. Summed up: as §1
The next test has as its target Tubulin (Homo sapiens) (UniProt P68371+Q9H4B7+P0DPH7+P68366+Q13509+Q71U36+P04350+Q3ZCM7+P07437+P68363+Q9BQE3+Q6PEY2+Q13885+Q9BVA1+Q9BUF5). As to the kind of experiment: Binding affinity to tubulin in human HepG2 cells at 5 uM after 4 hrs by EBI competition assay. Type of test: cell-based. Summed up: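 HepG2 cells seeded at 500,000 cells/well, allowed to adhere, then treated with compound for 4 h. EBI added at 100 µM for 1.5 h. Cell extracts (about 20 µg protein) run on 10% SDS-PAGE, blotted to PVDF, probed with anti-β-tubulin, detected by ECL with GAPDH as loading control. Read-out is loss of the faster-migrating β-tubulin–EBI adduct band.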

For test [4], the system named is A549. Briefly: Antiproliferative activity against human A549 cells after 48 hrs by MTT assay. It counts as functional, cell-based. The following applies: A549, 48 h. An outline of the steps: as §1
Test [5] is described as follows: Antiproliferative activity against human HCC827 cells after 48 hrs by MTT assay. It counts as functional, cell-based. The following applies: HCC827, 48 h.
Test [6] relates to NCI-H1975. As to the kind of experiment: Resistance ratio, ratio of IC50 for human gefitinib-resistant NCI-H1975 cells to IC50 for human HCC827 cells. Type of test: functional.
Test [7] concerns A549. As to the kind of experiment: Antiproliferative activity against human taxol-resistant A549 cells after 48 hrs by MTT assay. It counts as functional, cell-based. The following applies: A549, 48 h. An outline of the steps: (§2)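 MCF-7/ADR (doxorubicin-resistant) and A549/T (taxol-resistant) cells in RPMI-1640 with 10% FBS and penicillin/streptomycin. Log-phase cells at 40,000-50,000 cells/mL exposed to graded concentrations for 48 h. MTT 3 h, DMSO solubilization, absorbance 570 nm. IC50 from percent growth versus untreated control; mean ± SEM of ≥3 independent experiments.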

In test [8] the test system is A549. Briefly: Resistance ratio, ratio of IC50 for human taxol-resistant A549 cells to IC50 for human A549 cells. It counts as functional. An outline of the steps:
(§3)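 MTT assay: log-phase cells at 40,000-50,000 cells/mL in RPMI-1640 with 10% FBS, exposed to graded concentrations for 48 h, then MTT 3 h, DMSO solubilization, absorbance at 570 nm. IC50 from growth versus untreated control, at least three independent experiments. Ratio = resistant-line IC50 / parental-line IC50.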

Test [9] deals with MCF7. As to the kind of experiment: Resistance ratio, ratio of IC50 for human doxorubicin-resistant MCF7 cells to IC50 for human MCF7 cells. Type of test: functional. Summed up: as §3
Test [10] concerns NCI-H1975. As to the kind of experiment: Antiproliferative activity against human gefitinib-resistant NCI-H1975 cells after 48 hrs by MTT assay. It counts as functional, cell-based. The following applies: NCI-H1975, 48 h.
The nature of test [11]: Antiproliferative activity against human doxorubicin-resistant MCF7 cells after 48 hrs by MTT assay. To be noted: MCF7, 48 h. Type of test: functional, cell-based. Summed up: as §2
The test system of test [12] is MCF7. Briefly: Antiproliferative activity against human MCF7 cells after 48 hrs by MTT assay. It counts as functional, cell-based. The following applies: MCF7, 48 h. An outline of the steps:
as §1

The structures appear in SMILES notation. Active and inactive are the calls of the source. No cut-off for these calls is given here.

On to `CCOc1ccc(-c2nc(NC(=O)CC)sc2-c2cc(OC)c(OC)c(OC)c2)cc1`, for which the IC50 in test [1] was 10.8 nM; in test [2], > 10000 nM; with HepG2 it was 40.6 nM; with HCT-116, 50.5 nM; in test [3], 5.1 nM; with SK-OV-3, 60.4 nM.
`COc1ccc(-c2nc(N)sc2-c2cc(OC)c(OC)c(OC)c2)cc1`: the IC50 in test [1] is 9 nM; in the test on HepG2, 50.6 nM; with HCT-116, 93.7 nM; in [3] it was 14 nM; in the test on SK-OV-3, 110 nM.
Taken in the same sequence, the figures for `CCOc1ccc(-c2nc(NS(=O)(=O)c3ccc([N+](=O)[O-])cc3OC)sc2-c2cc(OC)c(OC)c(OC)c2)cc1` were > 5000 nM, > 5000 nM, > 5000 nM, > 5000 nM and > 5000 nM.
Regarding `COc1cc2c(c(OC)c1OC)-c1ccc(OC)c(=O)cc1[C@@H](NC(C)=O)CC2` [COLCHICINE], the half-inhibitory concentration (IC50) in [2] was 5020 nM.
In the case of `CCOc1ccc(-c2nc(N(CC)CC)sc2-c2cc(OC)c(OC)c(OC)c2)cc1`, the IC50 (in test [1]; with HepG2; with HCT-116; in test [3]; in the test on SK-OV-3) was > 5000 nM in each case.
Consider `CCOc1ccc(-c2nc(NC(C)=O)sc2-c2cc(OC)c(OC)c(OC)c2)cc1`, for which the half-inhibitory concentration (IC50) worked out at 13 nM in [1]; 60.9 nM in the test on HepG2; 10.2 nM in the test with HCT-116; 10.2 nM in test [3]; 167 nM with SK-OV-3.
For the compound `CCCC(=O)Nc1nc(-c2ccc(OCC)cc2)c(-c2cc(OC)c(OC)c(OC)c2)s1`, the IC50 in test [1] stood at 11 nM; in test [2], 9040 nM; in the test with HepG2 it was 76.8 nM; in the test on HCT-116 it was 18 nM; in [3], 18 nM; in the test with SK-OV-3, 105 nM. The result at Tubulin (Homo sapiens) was inactive.
As to `CCOc1ccc(-c2ncsc2-c2cc(OC)c(OC)c(OC)c2)cc1`, the half-inhibitory concentration (IC50) in test [1] turned out to be 128 nM; in test [2] it was 3550 nM; in the test with HepG2, 65 nM; in the test on A549 [4] it was 696 nM; in test [5], 469 nM; in the test with HCT-116, 62 nM. Also, the IC50 in the test on A549 [7] amounted to 425 nM; in the test on NCI-H1975 [10], 1120 nM; in test [3] it was 86 nM; in the test with SK-OV-3, 10 nM; in test [11] it was 1560 nM; in the test with MCF7 [12] it was 1160 nM. Further, on Tubulin (Homo sapiens), the result was inactive. In addition, the “Ratio IC50” value is 2.38 with NCI-H1975 [6], 0.45 in the test with A549 [8] and 1.3 in the test on MCF7 [9].
Turning to `CCOc1ccc(-c2nc(N(Cc3ccccc3)Cc3ccccc3)sc2-c2cc(OC)c(OC)c(OC)c2)cc1`, the IC50 (in [1]; in the test with HepG2; in the test with HCT-116; in test [3]; in the test on SK-OV-3) was > 5000 nM each time.
With `CCOc1ccc(-c2nc(C=O)sc2-c2cc(OC)c(OC)c(OC)c2)cc1`, the IC50 in test [1] was 106 nM; in test [2] it was > 10000 nM; in the test on HepG2 it was 50 nM; in the test on HCT-116, 48 nM; in test [3], 104 nM; with SK-OV-3, 9 nM.
Turning to `CCCN(CCC)c1nc(-c2ccc(OCC)cc2)c(-c2cc(OC)c(OC)c(OC)c2)s1`, the IC50 (in test [1]; with HepG2; in the test on HCT-116; in [3]; with SK-OV-3) was > 5000 nM throughout.
Regarding `CCOc1ccc(-c2nc(N(C)C)sc2-c2cc(OC)c(OC)c(OC)c2)cc1`, the half-inhibitory concentration (IC50) (in [1]; in the test on HepG2; in the test with HCT-116; in test [3]; with SK-OV-3) was > 5000 nM in each case.
On to `C=CCN(CC=C)c1nc(-c2ccc(OCC)cc2)c(-c2cc(OC)c(OC)c(OC)c2)s1`, for which the 50% inhibitory concentration (IC50) (in [1]; in the test with HepG2; in the test on HCT-116; in [3]; in the test on SK-OV-3) was > 5000 nM throughout.
Regarding `CCOc1ccc(-c2nc(C(OCC)OCC)sc2-c2cc(OC)c(OC)c(OC)c2)cc1`, the IC50 (in test [1]; with HepG2; with HCT-116; in test [3]; in the test with SK-OV-3) was > 5000 nM throughout.
`CCOc1ccc(-c2nc(NS(=O)(=O)c3ccc(OC)c(F)c3)sc2-c2cc(OC)c(OC)c(OC)c2)cc1`: the IC50 (in test [1]; in the test with HepG2; with HCT-116; in [3]; in the test on SK-OV-3) was > 5000 nM each time.
Take `CCOc1ccc(-c2nc(C(C)(C)C)sc2-c2cc(OC)c(OC)c(OC)c2)cc1`: the 50% inhibitory concentration (IC50) (in [1]; with HepG2; in the test with HCT-116; in test [3]; in the test on SK-OV-3) was > 5000 nM in each case.
In [2], `COc1ccc(/C=C\c2cc(OC)c(OC)c(OC)c2)cc1O` [COMBRETASTATIN A4] showed an IC50 of 5910 nM.
`CCOc1ccc(-c2nc(NS(=O)(=O)c3ccc(Br)cc3C(F)(F)F)sc2-c2cc(OC)c(OC)c(OC)c2)cc1`: the half-inhibitory concentration (IC50) (in [1]; in the test with HepG2; with HCT-116; in test [3]; in the test with SK-OV-3) was > 5000 nM in each case.
For `COc1cccc2c1C(=O)c1c(O)c3c(c(O)c1C2=O)C[C@@](O)(C(=O)CO)C[C@@H]3O[C@H]1C[C@H](N)[C@H](O)[C@H](C)O1` [DOXORUBICIN], half-maximal inhibition in [11] (IC50) required 5300 nM.
As for `CCOc1ccc(-c2nc(NS(=O)(=O)c3ccc(C)c(C)c3)sc2-c2cc(OC)c(OC)c(OC)c2)cc1`, the IC50 (in test [1]; in the test on HepG2; with HCT-116; in test [3]; in the test on SK-OV-3) was > 5000 nM in each case.
On to `CCOc1ccc(-c2sc(N)nc2-c2cc(OC)c(OC)c(OC)c2)cc1`, for which the IC50 in [1] stood at 10 nM; in the test with HepG2, 8.3 nM; in the test with HCT-116 it was 9.2 nM; in test [3] it was 8.6 nM; in the test on SK-OV-3 it was 8.4 nM.
As to `CCOc1ccc(-c2nc(NC(=O)C(C)C)sc2-c2cc(OC)c(OC)c(OC)c2)cc1`, the half-inhibitory concentration (IC50) in test [1] amounted to 65.2 nM; in the test with HepG2 it was 177 nM; with HCT-116, 22.5 nM; in test [3], 22.5 nM; with SK-OV-3, 85.2 nM.
With `CCOc1ccc(-c2nc(C)sc2-c2cc(OC)c(OC)c(OC)c2)cc1`, the 50% inhibitory concentration (IC50) in test [1] is 126 nM; in test [2], > 10000 nM; in the test with HepG2 it was 368 nM; with HCT-116, 64 nM; in [3], 106 nM; in the test on SK-OV-3 it was 68 nM.
As for `CCOc1ccc(-c2nc(NS(=O)(=O)c3ccsc3Cl)sc2-c2cc(OC)c(OC)c(OC)c2)cc1`, the IC50 (in test [1]; with HepG2; in the test with HCT-116; in test [3]; in the test on SK-OV-3) was > 5000 nM in each case.
For `CCOC(=O)c1nc(-c2ccc(OCC)cc2)c(-c2cc(OC)c(OC)c(OC)c2)s1`, the IC50 (in test [1]; with HepG2; in the test on HCT-116; in test [3]; in the test with SK-OV-3) was > 5000 nM throughout.

As a reminder, the IC50 is the concentration needed to halve the response being measured. Higher therefore signals weaker potency.
